Bioassay records deposited in PubChem BioAssay by several laboratories.
PPC-1+TRAIL kill – compounds killing PPC-1 cancer cells with TRAIL present, primary screen, TRAIL potentiator project, ATPLite luminescence, uHTS. PPC-1 cells + TRAIL, ATPLite viability luminescence. cell killing (% activity), % at 4 µM or 5 µM. 220,000 compounds, 0.41% hits. AID 1443, 2008;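 active = cell killing above 50% in the first pass at 4 µM, then a duplicate retest at 5 µM averaging 50% or more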;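 note: plate controls were cells with TRAIL plus DMSO for no effect and medium-only wells lacking cells for full effect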
STAT1 inh – STAT1 signaling inhibitors, primary screen, cell-based, HTS, luciferase reporter; NIH 3T3 STAT1-luciferase reporter, IFN-gamma, luminescence; inhibition, % at 5.5 µM; 200,000 compounds, 0.35% hits; AID 920, 2007;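 active = inhibition above a set limit, the mean inhibition across all tested compounds plus 3 SD, cut at about 34% in these data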;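 note: 0% = IFN-gamma with DMSO and 100% = IFN-gamma with 300 µM nifuroxazide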
TRAIL sens C8 – viability loss with TRAIL in NB7+C8 cells, primary screen, TRAIL sensitizer project, cell-based, ATPlite luminescence; AID 624354, 2012; 360,000 compounds, 1% hits; inhibition (viability loss, TRAIL sensitization), % at 10 µM;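 active = compounds causing at least 50% loss of cell viability in the single-dose screen, relative to plate controls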
STAT3 activator – IL-6 driven STAT3 reporter potentiators, primary screen, U3A cells, luciferase, luminescence, MLSCN library. activation (% of control), % at 5.6 µM. 190,000 compounds, 0.91% hits. AID 871, 2007. IL-6 STAT3-luciferase reporter; 100% = signal with IL-6 EC80 alone;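 active = activation above the screen-wide mean of compound activation plus 3 SD, cut at about 130% in these data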;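 note: 0% = background luminescence of wells with medium and substrate only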
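Test system: STAT3-luciferase reporter U3A cells; Detection: reporter luminescence signal; Times: 1 h compound pre-exposure, 6 h IL-6 stimulation, 37 °C; Benchmarks: IL-6-only high control; Also added: IL-6 stimulus at 33 ng/mL final.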
STAT3 inh – IL-6 driven STAT3 reporter inhibitors, primary screen, U3A cells, luciferase, luminescence, MLSCN library; IL-6 STAT3-luciferase reporter; host cell line lacks STAT1; inhibition, % at 5.5 µM; AID 862, 2007; 190,000 compounds, 0.89% hits;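 active = inhibition above the mean inhibition across all screened compounds plus 3 SD, cut at about 44% in these data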;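 note: 0% = DMSO only wells and 100% = 100 µM nifuroxazide control wells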
Starred values were filed as active, the others as inactive; . = not tested or not shown. Sampled rows, rich in hits. Any-hit rate of the full collection: about 1.8%.

SMILES	PPC-1+TRAIL kill	STAT1 inh	TRAIL sens C8	STAT3 activator	STAT3 inh
Fc1cccc(CNc2ncnc3cc(Cl)ccc23)c1F	.	.	9.5	.	.
CCC1=NN(C(=O)c2ccc(C)cc2)C(O)(c2ccc(Br)cc2)C1 (stereo not given)	9.0	-4.2	9.7	98.9	2.2
C[C@H]1CN([C@@H](C)CO)C(=O)CCCn2cc(nn2)CO[C@@H]1CN(C)C(=O)Nc1cccc(Oc2ccccn2)c1	.	.	-3.2	.	.
CN(C)c1cccc(C(=O)Nc2nnc(Cc3ccccc3)s2)c1	.	.	-4.5	.	.
C=C1CC2(CC(c3ccccc3)OC(c3ccccc3)C2)OC1=O (stereo not given)	.	.	64.2*	.	.
O=C(Cn1cnc2ccccc2c1=O)Nc1nc2ccccc2s1	12.0	4.1	-9.8	135.6*	-38.5
CC1CCN(c2nc3ccc(C(=O)O)cc3s2)CC1	14.8	79.6*	16.8	12.6	108.7*
C/C(=N\NC(=O)c1cc2ccccc2cc1O)c1cccs1	.	.	52.5*	.	.
COCCNC(=O)C1(C)CCCN(Cc2sc(C)nc2C)C1 (stereo not given)	.	.	-4.6	.	.
COC(=O)[C@H]1C[C@@]2(O)CN(S(=O)(=O)c3ccc(C)cc3)C[C@@]2(OC(=O)Nc2cccs2)C[C@H]1C(=O)OC	.	.	4.7	.	.
O=C1CN(C(=O)c2ccc(Br)o2)C(c2ccccc2)c2cc(Cl)ccc2N1 (stereo not given)	16.3	8.4	13.6	124.4	-19.6
Cc1cc(C)c2nc(C)cc(N/N=C/c3ccc(O)cc3)c2c1	.	.	81.4*	.	.
Cc1ccccc1NC(=O)CSc1ccc(-c2cccnc2)nn1	.	.	13.8	.	.
C(=N\Nc1nncc2ccccc12)/c1ccccn1	.	.	81.3*	.	.
Cc1cc(-c2ccccc2)nc(N/N=C/c2ccc(O)cc2)n1	.	.	76.7*	.	.
CCOc1ccccc1C=C1SC(=S)N(CC)C1=O	.	.	73.3*	.	.
CC(C)CCCCCCCCCCCCC(=O)NCC(=O)NC1C(O)C(O)C(Nc2ncnc3nc[nH]c23)OC1C(O)CO (stereo not given)	.	.	65.1*	.	.
Oc1ccccc1-c1csc(-c2ccccc2)n1	48.8	-38.0	0.4	169.5*	-77.2
CC(=O)Nc1sc(C)c(C)c1C(=O)OCC(=O)N(CC(C)C)c1c(N)n(Cc2ccccc2)c(=O)[nH]c1=O	.	.	94.7*	.	.
CN(C)c1ccc(N=Nc2ccccc2Br)cc1	.	.	55.2*	.	.
N#C/C(=C(/O)c1ccc(Br)s1)c1nc2ccccc2[nH]1	.	.	24.2	.	.
O=C(N/N=C/c1ccc2c(c1)OCO2)c1ccc2c(c1)OCO2	.	.	39.6	.	.
COCCn1c(C)cc(C(=O)CSc2nnc(C)s2)c1C	38.6	39.0*	49.6*	26.3	92.4*
Cc1ccc(NC(=O)/C=C2\NC(=O)CS2)cc1	.	.	16.8	.	.
O=C1c2cccnc2C(=O)N1C1CCCCC1	26.1	11.0	-23.1	104.7	-2.4
SMILES	PPC-1+TRAIL kill	STAT1 inh	TRAIL sens C8	STAT3 activator	STAT3 inh
Cc1ccc(-c2cc(C(=O)N3CCN(C(=O)c4ccco4)CC3)no2)cc1	18.4	-2.1	-9.9	97.3	6.3
O=C(Cc1ccccc1)NNC(=O)Nc1ccc(Cl)c(Cl)c1	2.4	-2.3	-5.2	106.4	1.7
CCCCCCCCOC(=O)c1c(CSC(=N)N)n(C)c2cc(Br)c(OC(C)=O)cc12	-1.5	.	92.4*	.	.
CC(=O)c1c(C)[nH]c(C(=O)Nc2cccc(C)c2C)c1C	.	.	-3.9	.	.
COc1ccc(C2=Nn3c(nnc3-c3ccccc3OC)SC2)cc1OC1CCOC1 (stereo not given)	.	.	7.5	.	.
CCCc1nc2ccc(C)cn2c1Cc1ccc(OC)cc1C	.	.	-6.6	.	.
O=C(NOCc1ccccc1)c1ccc(Cl)cc1	.	.	51.1*	.	.
Cc1noc(C)c1CC(=O)Nc1ccc2c(c1)OCO2	.	.	2.1	.	.
CCC(C)NC(=O)CSc1nnc(-c2ccc(OC)c(OC)c2)c(-c2ccc(OC)c(OC)c2)n1 (stereo not given)	.	.	-21.6	.	.
COc1ccc(C2C(C(=O)c3ccccc3)N3c4ccccc4C=CC3C2[N+](=O)[O-])cc1 (stereo not given)	9.6	0.0	3.7	132.9*	-38.0
CCCc1cc(C(=O)Nc2ccc(C(=O)c3ccc(C)cc3)cc2)n(C)n1	.	.	17.8	.	.
COc1ccc(C(=O)NOCc2ccccc2)cc1	.	.	55.9*	.	.
CCOC(=O)c1cc(S(=O)(=O)Nc2ccc(F)cc2F)cn1C	.	.	3.5	.	.
O=C(CCl)N(Cc1ccccc1)c1ccccc1	11.7	16.8	96.0*	82.9	22.6
COc1ccc(C(=O)Nc2ccccc2C(N)=O)cc1	32.5	-20.2	51.6*	86.9	16.9
O=C(OCC12CC3CC(CC(C3)C1)C2)c1ccc(NCc2cc(O)ccc2O)cc1	.	.	92.5*	.	.
COC(=O)c1ccc(OC(=O)CS(=O)c2ccccc2[N+](=O)[O-])cc1 (stereo not given)	-0.5	30.8	-3.0	122.0	-11.2
Cc1ccc2c(CN3CCN(c4ccc(Cl)c(Cl)c4)CC3)cc(=O)oc2c1	.	.	6.2	.	.
Cc1cc(C)c2c(=N)c3ccccc3n(CCCCCCCCn3c4ccccc4c(=N)c4c(C)cc(C)nc43)c2n1	.	.	79.2*	.	.
O=S1(=O)c2ccc(Br)cc2N2CC[C@H](C2)N1Cc1ccc(Cl)cc1	.	.	14.6	.	.
Oc1ccc(Br)c(CN2CCN(c3ncc(Cc4ccccc4)cn3)CC2)c1	.	.	4.4	.	.
COc1ccc2nc(Nc3ccccc3)sc2c1	49.2	-54.6	52.4*	86.2	19.3
O=S(=O)(Nc1cccc(-c2cn3c(n2)SCC3)c1)c1ccccc1	.	.	-4.4	.	.
O=C(N/N=C/C1CC=CCC1)c1ccc(O)cc1O (stereo not given)	-12.5	7.3	-1.4	93.6	7.8
COc1cc(NC(=O)CNc2cccc(S(=O)(=O)N3CCOCC3)c2)cc(OC)c1	.	.	13.8	.	.
SMILES	PPC-1+TRAIL kill	STAT1 inh	TRAIL sens C8	STAT3 activator	STAT3 inh
NC(=O)c1ccccc1NC(=O)c1ccc2ccccc2c1	.	.	58.6*	.	.
CC1(C(=O)NS(=O)(=O)c2ccccc2Cl)CCN1C(=O)Cc1cc(F)ccc1F (stereo not given)	.	.	5.6	.	.
O=C1CC(c2ccccc2)Sc2ccccc2N1 (stereo not given)	14.7	-17.2	-19.3	134.8*	-36.2
COc1ccccc1NC(=O)c1nc(S(=O)(=O)Cc2ccccc2)ncc1Cl	.	.	94.5*	.	.
CC(C)n1nnnc1C1c2ccccc2C(=O)N1CCOc1ccccc1 (stereo not given)	.	.	4.0	.	.
COC(=O)[C@H]1C[C@@]2(O)CN(S(=O)(=O)c3ccc(C)cc3)C[C@@]2(OC(=O)NCc2ccco2)C[C@H]1C(=O)OC	.	.	2.3	.	.
COc1cc2ccccc2cc1C(=O)Nc1sc2c(c1C(N)=O)CCN(C(C)C)C2	.	.	82.7*	.	.
FC(F)(F)c1nnc(-c2ccccc2)nc1Sc1ccc(Cl)cc1	21.9	10.0	48.2*	107.4	-3.4
CC(C)(CNC(=O)c1ccc([N+](=O)[O-])c(Cl)c1)CNC(=O)c1ccc([N+](=O)[O-])c(Cl)c1	27.8	2.5	53.1*	98.7	3.1
Cn1/c(=N/N=C/c2ccc([N+](=O)[O-])cc2)sc2ccccc21	29.9	-35.5	.	143.9*	-54.3
O=C(Nc1ccc(CN2CCOCC2)cc1)c1cc2ccccc2o1	27.6	-36.2	43.1	86.6	20.2
Cc1ccsc1CN(C)C(=O)CN1C(=O)NC(c2ccccc2)(c2ccccc2)C1=O	.	.	0.0	.	.
